ChEMBL document CHEMBL4513216, “Probing the Open Global Health Chemical Diversity Library for Multistage-Active Starting Points for Next-Generation Antimalarials” (ACS Infect Dis, 2020)

Assay: Toxicity liver stage against HepG2, at 10uM
Format: cell-based
Parameters: test concentration 10 uM, cell line HepG2-A16-CD81EGFP
Conditions: human, HepG2-A16-CD81EGFP cells; read-out: INHIBITION
In short: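 Uninfected HepG2-A16-CD81EGFP cells, 3 × 10^3 per well, 1536-well, plated on prespotted compound at 10 μM final, parasite-free screening media added to match infected plates; puromycin 10 μM positive, DMSO 0.5% negative; run in parallel with 48 h PbLuc assay at 37 °C, 5% CO2; viability by CellTiter-Glo luminescence, normalized to controls.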

| Structure (SMILES) | cytotoxicity at 10 µM [%] |
| --- | --- |
| O=c1ncn(-c2ccc(F)cc2)c2ncccc12 | 0.946 |
| Cc1nc2ccccc2c(=O)n1Cc1nnnn1C1CC1 | -13.8 |
| Cc1ccc(-c2noc([C@@H]3C[C@H](NC(=O)CC(C)(C)C)CN3C)n2)cc1 | 7.35 |
| Cn1nnnc1SCC(=O)N1CCN(C(=O)C2CC2c2cccs2)CC1 (stereo not given) | 8.58 |
| O=C(CC1CCCCC1)N1CCOCC1CO (stereo not given) | -0.779 |
| Cc1ccsc1C(=O)N1CC2CC1(C(=O)NCc1ccco1)C2 | -6.43 |
| CC(C)NC(=O)C1CN(C(=O)c2cccs2)CC12CCOCC2 (stereo not given) | -3.59 |
| Cn1cc(C2CC3(CCN(C(=O)c4cccs4)CC3)NC2=O)cn1 (stereo not given) | 1.27 |
| CNc1oc(-c2cc(S(=O)(=O)N3CCCC3)c(C)o2)nc1C#N | 5.08 |
| COc1cc(CC2CC(c3ccc4c(c3)OCO4)=NO2)cc2c1OCO2 (stereo not given) | 0.69 |
| O=C(CCc1ccccc1F)NC1CCCN(c2ccccn2)C1 (stereo not given) | 2.21 |
| CCC(C)(O)CNc1ccc(S(=O)(=O)C(F)F)cc1 (stereo not given) | 12.2 |
| CC(NC(=O)Nc1cccnc1N1CCOCC1)c1ccccc1 (stereo not given) | 2.83 |
| O=C(NCc1ccnc(OCC2CC2)c1)C1Cc2ccccc2O1 (stereo not given) | -0.483 |
| CC1CCCCN1C(=O)Cn1cc(I)cn1 (stereo not given) | 0.687 |
| Cc1cccc(-c2noc(CN3CCC(c4ccn[nH]4)CC3)n2)c1 | 4.13 |
| Cc1cc(CN2CCc3cncnc3C2)on1 | 4.13 |
| Cc1ccnc(N2CCC(NCCOc3ccccc3)CC2)n1 | -1.21 |
| Cc1cnc(CN(Cc2ccc(C#N)cc2F)C2CCN(C)C2)o1 (stereo not given) | 0.172 |
| CS(=O)(=O)CCCOc1cccc(-n2cccn2)c1 | -9.22 |
| Cn1cccc1C1CCCN1Cc1noc(C(C)(C)C)n1 (stereo not given) | -4.4 |
| O=S(=O)(CC1CCCCC1)NCc1ccnc(O)c1 | 6.54 |
| Cc1cc(C(=O)N2CCC(c3nnc(Cn4ccnc4)n3C)CC2)cs1 | -114 |

| Structure (SMILES) | cytotoxicity at 10 µM [%] |
| --- | --- |
| CC(=O)CCC(=O)N1CCC2(CC1)N=C(CCC(C)C)NC2=O | -7.14 |
| Cc1ccc2c(c1)SCC(=O)N2CC(=O)N1CCCC1c1cc(C)no1 (stereo not given) | 8.32 |
| CC(C)CN1CCN(S(=O)(=O)c2cn(C)cn2)[C@H]2CS(=O)(=O)C[C@H]21 | -4.07 |
| CCN1CCN(S(=O)(=O)N2CCc3ccccc3C2)[C@H]2CS(=O)(=O)C[C@H]21 | -4 |
| CC(C)N1CC(c2ncc(-c3ccc4c(c3)OCCO4)[nH]2)CC1=O (stereo not given) | 0.166 |
| Cc1nc2ccccc2n1Cc1cc(C(=O)N(C)C2CCOC2)n[nH]1 (stereo not given) | 4.91 |
| CCCc1cnc(C)nc1N1CCC(F)(F)CC1 | 7.46 |
| CCc1ccccc1OCCCN(C)C(=O)C1CCCN1C(N)=O (stereo not given) | 0.369 |
| O=C(CCN1CCOCC1)N1CCC(Cc2ccc(CO)cc2)C1 (stereo not given) | -9.47 |
| CCc1cc(CN(C)C(=O)c2cnon2)on1 | 9.83 |
| Cc1c(Cl)c(C(=O)N2CC[C@H](N3CCOCC3)[C@H](CCCO)C2)nn1C | -148 |
| Cc1ccc(NC2CCN(C(=O)c3ccncc3)CC2)nn1 | 8.85 |
| CC(Cn1cccn1)NC(=O)Nc1nncs1 (stereo not given) | -1.86 |
| CCCc1cc(C(=O)NCCN2CCCS2(=O)=O)[nH]n1 | -7.13 |
| CC(=O)N1CCCN(C(=O)NCc2cccnc2OC(C)C)CC1 | -5.5 |
| c1ccc(-c2nc(CN3CCn4c(nnc4C4CC4)C3)co2)cc1 | -2.18 |
| COc1c(C2CCCN2Cc2noc(C)n2)c(C)nn1C (stereo not given) | -12.5 |
| Cc1ccc(C(=O)Nc2ccc(S(=O)(=O)/N=C3\CCCN3C)cc2)s1 | 0.174 |
| CCOc1ncccc1C(=O)NC1CCCN(c2ncccn2)C1 (stereo not given) | -23.5 |
| CC(C)CN1C[C@@H]2C(=O)N(C)C3(CCN(C(=O)C(C)C)CC3)[C@@H]2C1 | 6.88 |
| COC1COC2(CCN(Cc3ccccc3Cl)CC2)C1 (stereo not given) | -14.1 |
| CN1CCN(C[C@@H]2OC[C@H]3CN(CCc4ccccc4)CC[C@H]32)CC1 | 8.84 |
